Lmaj promast – Leishmania major promastigote growth inhibition. Leishmania major promastigotes, resazurin fluorescence viability. inhibition, % at 10 µM. actives 9% (n = 200,000); in the data active means inhibition above about 50%;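 further: promastigotes grown with compound for 44 hours at 28 °C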
T cruzi inh – blocks replication of Trypanosoma cruzi; T. cruzi beta-gal in NIH3T3, luminescence, 90 h; inhibition, % (no concentration beside the values); actives 1.4% (n = 300,000); AID 1885;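 active means mean inhibition across valid replicates above about 55%, limit read from the data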;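 further: signal also drops with host cell toxicity which is not excluded here; 0% = plate median of DMSO wells and 100% = zero luminescence signal; higher percent means less beta-gal luminescence so fewer parasites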
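System: Mouse NIH/3T3 fibroblasts infected with β-gal-expressing T. cruzi Tulahuen C4 | Quantity: NIH/3T3 cells, 5,000 per well | Reagent: 5000 reporter trypomastigotes per well | Dosing: Compound pinned at 50 nL/well, DMSO | Schedule: 3 h host attachment, then at least 90 h co-culture | Detection: GalScreen luminescence, 60 min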
HSF1 inhib – HSF1 inhibition; NIH3T3-HGL HSE-luciferase, MG132-induced, luminescence 8 h; hits give low values; activity change, negative = inhibition, % at 7.5 µM (by protocol); actives 0.77% (n = 300,000); AID 2098;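 active means more than half of replicate wells show activity change below -50%, luminescence cut by over half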;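 further: luciferase reports HSF-1 transcriptional activity via heat shock element; 0% = median of DMSO wells and -100% = zero luminescence signal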
HSF1 activator – increases HSF-1 driven luciferase reporter signal | NIH3T3-HGL HSF-1 luciferase reporter, MG132, 8 h; 100% = twice DMSO control signal | activation, % at 9 µM | actives 1.7% (n = 300,000) | AID 504408;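 active means mean replicate activation of at least 50% with a set share of replicates each reaching 50%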;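 further: 0% = median of the neutral control wells and 100% = twice that signal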
Hsp70 activator – switches on Hsp70 transcription. activation, % at 10 µM. actives 0.04% (n = 200,000). HeLa Hsp70 promoter luciferase reporter, luminescence; scaled: vehicle 0, proteasome-inhibitor control 100%;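 active means activation above the mean across all tested compounds plus 3 SD, cutoff set per campaign, cut at about 5.5% in these data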;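 further: 100% = MG132 at 30 µM as the positive control and 0% = DMSO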
Starred values were filed as active, the others as inactive; ? = inconclusive; / = no result shown. Only a selection was taken, and hits are over-represented in it overall.

SMILES	Lmaj promast	T cruzi inh	HSF1 inhib	HSF1 activator	Hsp70 activator
O=C(Nc1ccccc1)c1ccc(S(=O)(=O)N2CCCCC2)cc1	2	-12	-4	-5	0
Cc1c(NC(=O)C(C)OC(=O)CCOc2ccccc2)c(=O)n(-c2ccccc2)n1C (stereo not given)	/	-12	-4	-6	/
O=C(C#Cc1ccccc1)c1ccc([N+](=O)[O-])cc1	-2	11	51	61*	0
Oc1ccc(/C=N/Nc2cc(N3CCCC3)nc(N3CCCC3)n2)cc1O	99*	-14	0	-5	0
COc1cccc(CSc2nnc(C(F)(F)F)n2Cc2ccc(F)cc2)c1	1	-1	38	87*	0
COC(=O)C(C)Nc1cccc(Br)c1 (stereo not given)	/	-13	-1	-7	/
Cn1c(CNC(=O)c2ccco2)nnc1SCC(=O)c1ccc(F)cc1	/	-1	4	3	/
COc1ccc(C2c3ccc(O)cc3Oc3ncn(Cc4ccco4)c(=N)c32)cc1 (stereo not given)	/	50	35	75*	/
CN1CCN(c2nc(-c3ccccc3)nc(-c3ccccc3)c2C#N)CC1	24	41	4	6	0
N#CC(C#N)=C1NC2(CCCC2)Cc2ccccc21	85*	-1	-10	3	0
OC1(c2ccccc2)CN(c2ccccc2)C2=[N+]1CCS2 (stereo not given)	9	3	-3	14	-1
O=C(N=C1SC2CS(=O)(=O)CC2N1c1ccc(F)cc1F)C1CC1 (stereo not given)	/	-1	0	20	/
Cc1n[nH]c(C)c1S(=O)(=O)Nc1ccc2c(c1)OCCO2	-2	-15	-62*	-63	0
CC(=O)N=c1n(C)c2ccccc2n1CCOc1ccccc1	-6	-8	3	-5	0
COc1ccc(-c2nc(-c3ccc(O)cc3O)cs2)cc1OC	27	35	45	68*	0
Cc1cccnc1NC(=O)CCNC(=O)c1ccc(Cl)cc1	/	-15	-7	-2	/
O=C1/C(=C/c2ccccc2)CCCc2ccccc21	6	-33	-1	10	0
Cc1sc(NC(=S)Nc2ccc(F)cc2)c(C(N)=O)c1C	4	-20	-4	-20	0
O=S(=O)(Nc1ccc2c(c1)nc1n2CCN(Cc2ccccc2)C1)c1ccccc1	98*	19	-2	4	0
Cc1ccc(C2CCN(C(=S)NC(C)(C)C)C2)cc1 (stereo not given)	3	-10	-66*	-75	0
CCC(C)C(NC(=O)C(C)NC(=O)CNC(=O)OC(C)(C)C)C(N)=O (stereo not given)	-2	-5	2	-3	0
COc1ccc(CC(=O)NCC2CCCN(Cc3cc(OC)cc(OC)c3)C2)cc1 (stereo not given)	/	58*	-1	-3	/
CCCCNCc1ccc(OCc2ccc(Cl)nc2)c(OC)c1	/	24	23	31	/
CCC(C)NCC(=O)Nc1ccc(-c2nc3cc(NC(=O)CNC(C)CC)ccc3o2)cc1 (stereo not given)	99*	/	/	/	0
O=C(Nc1ccc2ccccc2c1)c1ccccc1F	/	-1	29	56*	/
SMILES	Lmaj promast	T cruzi inh	HSF1 inhib	HSF1 activator	Hsp70 activator
CCCc1nnc(SCC(=O)N2CCCCC2C)n1CCOC (stereo not given)	8	-3	-3	-11	0
Cc1ccc(OCc2nnc(SCC(=O)Nc3cccc4ccccc34)n2-c2ccccc2)cc1	95*	16	26	73*	0
COc1ccc(-c2ccc(/C=N/N3C(=O)C4C5C=CC(C6CC56)C4C3=O)o2)c([N+](=O)[O-])c1 (stereo not given)	1	2	/	/	0
N#C/C(=C/c1ccc(N2CCCCC2)cc1)c1cccc(F)c1	99*	15	-9	-17	0
Cc1ccc(Sc2nnc(Cc3ccccc3)c3ccccc23)cc1	39	62*	28	49	0
CN(C)S(=O)(=O)c1ccc(C(=O)OCCN=C2NS(=O)(=O)c3ccccc32)cc1	/	-6	3	3	/
CC1CCC(NC(=O)c2cccc(S(=O)(=O)NCc3ccccc3)c2)CC1 (stereo not given)	/	11	-3	-9	/
O=C(CSc1nnc(Cc2ccccc2)o1)N1CCCC1	-1	7	-2	-15	0
Oc1ccc(Br)cc1Cn1nnc2ccccc21	/	-4	2	12	/
COc1ccc(NC(C)C(=O)Nc2ccc(C#N)cc2)cc1Cl (stereo not given)	6	3	3	-3	0
Cc1ccc(-n2cc(CNC(C)c3cnn(C)c3)c(-c3ccc(F)cc3)n2)cc1 (stereo not given)	38	12	-10	5	0
CCN(CC)S(=O)(=O)c1ccc(N/N=C/c2cc(OC)ccc2O)nc1	92*	10	13	28	-1
C/C(Cn1nnc([N+](=O)[O-])n1)=N\NC(=O)c1ccccc1O	/	43	-19	-17	/
O=C(Cn1nc(-c2nn(CC(=O)c3ccccc3)c3[n+]2CCCCC3)[n+]2c1CCCCC2)c1ccccc1	/	9	-5	-8	/
O=S(=O)(O)c1cc2oc(-c3ccccc3)nc2c2ccccc12	/	-11	-2	3	/
CSc1ccc(CN(C)C(C)C(=O)NCc2ccccc2)cc1 (stereo not given)	2	21	2	-1	0
O=C(CN1CCCCCC1)N/N=C/c1ccc(Cl)c(Cl)c1	88*	-20	3	4	0
O=C(NNC(=O)c1cc(-c2ccc(Cl)cc2Cl)nc2ccccc12)Nc1ccccc1	70*	7	15	21	0
CCCCn1c(C)cc(C)c(S(=O)(=O)c2ccccc2C)c1=O	97*	7	?	-55	0
Fc1ccc2[nH]c3c(N4CCc5ccccc5C4)ncnc3c2c1	/	19	3	30	/
S=C(c1cn(Cc2ccccc2)c2ccccc12)N1CCOCC1	10	-5	-2	10	1
O=C(CN1C(=O)c2ccccc2S1(=O)=O)N1CCCCC1	/	-3	11	54*	/
Cc1cc(C)nc(/N=C(\N)Nc2ccc(OCc3ccccc3)cc2)n1	100*	45	0	-4	0
O=C(Nc1nnc(-c2ccccc2F)s1)C1CCN(S(=O)(=O)c2ccc(Cl)cc2)CC1	6	-5	/	/	0
O=C(NC1CCN(C(=O)C2CCCCC2)CC1)c1ccccc1	/	12	-1	-1	/
Cn1c(-c2ccc(F)cc2)cnc1NCc1cccc(F)c1	78*	-14	-1	-20	0
Cc1ccc(F)cc1NC(=O)CSc1nnc(CNC(=O)c2ccco2)n1C	/	-5	-3	-1	/
